ChEMBL document CHEMBL2177013, “Synthesis and biological evaluation of tylophorine-derived dibenzoquinolines as orally active agents: exploration of the role of tylophorine e ring on biological activity” (J Med Chem, 2012)
≈ marks a conversion by molar mass, not a printed value. Calls of active or inactive are those of the source. No cut-off for these calls is given here.

Tests used:
[1] = Oral bioavailability in Sprague-Dawley rat at 3 mg/kg by HPLC-MS method; format: ADME, organism-based; conditions: in vivo
In short: (§1)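 Male rats (330−380 g, 9−10 weeks), jugular vein cannula implanted 1 day before, fasted. 3 mg/kg given iv or orally (n = 3) in DMA/PEG400 30/70 v/v. Blood (150 μL) drawn at 0, 2, 5 (iv only), 15, 30 min and 1, 2, 4, 6, 8, 12, 24 h; plasma analysed by HPLC-MS; noncompartmental analysis.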

[2] = AUC (0 to infinity) in Sprague-Dawley rat at 3 mg/kg, po by HPLC-MS method; format: ADME, organism-based; design: dose 3 mg/kg, route oral, time infinity; conditions: plasma
In short: (§2)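 Male rats (330−380 g, 9−10 weeks old), jugular vein cannulated 1 day before dosing, fasted; 3 mg/kg iv or oral in DMA/PEG400 (30/70, v/v), n = 3. Blood (150 μL) drawn at 0, 2, 5 (iv only), 15, 30 min and 1, 2, 4, 6, 8, 12, 24 h, kept on ice; plasma analysed by HPLC-MS; noncompartmental analysis.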

[3] = Tmax in Sprague-Dawley rat at 3 mg/kg, po by HPLC-MS method; format: ADME, organism-based; design: dose 3 mg/kg, route oral; conditions: in vivo; in short: as §1
[4] = Cmax in Sprague-Dawley rat at 3 mg/kg, po by HPLC-MS method; format: ADME, organism-based; design: dose 3 mg/kg, route oral; conditions: in vivo; in short: as §1
[5] = Apparent elimination half life in Sprague-Dawley rat at 3 mg/kg, po by HPLC-MS method; format: ADME, organism-based; design: dose 3 mg/kg, route oral; conditions: in vivo, read-out: betat1/2(app) (converted); in short: as §1
[6] = AUC (0 to infinity) in Sprague-Dawley rat at 3 mg/kg, iv by HPLC-MS method; format: ADME, organism-based; design: time infinity, dose 3 mg/kg, route intravenous; conditions: plasma; in short: as §2
[7] = Volume of distribution at steady state in Sprague-Dawley rat at 3 mg/kg, iv by HPLC-MS method; format: ADME, organism-based; design: dose 3 mg/kg, route intravenous; conditions: in vivo, read-out: Vdss; in short: as §1
[8] = Clearance in Sprague-Dawley rat at 3 mg/kg, iv by HPLC-MS method; format: ADME, organism-based; design: dose 3 mg/kg, route intravenous; conditions: in vivo; in short: as §1
[9] = Apparent elimination half life in Sprague-Dawley rat at 3 mg/kg, iv by HPLC-MS method; format: ADME, organism-based; design: dose 3 mg/kg, route intravenous; conditions: in vivo, read-out: betat1/2(app) (converted); in short: as §1
[10] = Solubility in DMA; format: physicochemical
[11] = Solubility in DMSO; format: physicochemical
In short: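 Compound dissolved in DMSO with sonication; maximal volume before precipitation measured and used to calculate saturation solubility.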

[12] = test system: Transmissible gastroenteritis virus; test: Antiviral activity against Transmissible gastroenteritis virus infected in ST cells assessed as reduction in caspase-3 activation pre-treated before virus infection measured 16 hrs post virus infection by Western blotting; format: functional, organism-based
In short: (§3)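 ST cells pretreated with compound, then infected with TGEV. Western blot for nucleocapsid (N) protein, caspase 3 (cleavage of procaspase 3) and GAPDH at 16 hpi. Representative of at least three independent experiments.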

[13] = test system: Transmissible gastroenteritis virus; test: Antiviral activity against Transmissible gastroenteritis virus infected in ST cells assessed as reduction in N-protein expression pre-treated before virus infection measured 16 hrs post virus infection by Western blotting; format: functional, organism-based; in short: as §3
[14] = test system: RAW264.7; test: Reduction in LPS/INFgamma-induced COX2 protein expression in mouse RAW264.7 cells incubated for 20 hrs by Western blotting; format: functional, cell-based
In short: (§4)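 LPS/IFNγ-stimulated RAW264.7 cells treated with compound for 20 h. iNOS, COX-2 and GAPDH detected by Western blot; representative of at least three independent experiments.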

[15] = test system: RAW264.7; test: Reduction in LPS/INFgamma-induced iNOS protein expression in mouse RAW264.7 cells incubated for 20 hrs by Western blotting; format: functional, cell-based; in short: as §4
[16] = test system: A549; test: Induction of c-Jun protein accumulation in human A549 cells incubated for 24 hrs by Western blotting; format: functional, cell-based
[17] = test system: A549; test: Down regulation of cyclin A2 expression in human A549 cells incubated for 24 hrs by Western blotting; format: functional, cell-based
[18] = test system: NCI-H460; test: Induction of c-Jun protein accumulation in human NCI-H460 cells incubated for 24 hrs by Western blotting; format: functional, cell-based
[19] = test system: NCI-H460; test: Down regulation of cyclin A2 expression in human NCI-H460 cells incubated for 24 hrs by Western blotting; format: functional, cell-based
[20] = test system: MCF7; test: Induction of c-Jun protein accumulation in human MCF7 cells incubated for 24 hrs by Western blotting; format: functional, cell-based
[21] = test system: MCF7; test: Down regulation of cyclin A2 expression in human MCF7 cells incubated for 24 hrs by Western blotting; format: functional, cell-based
[22] = Cytotoxicity against mouse RAW264.7 cells; format: cell-based
In short: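 RAW264.7 cells stimulated with LPS/IFNγ and compound-treated in parallel with the NO assay; CC50 taken as concentration giving 50% inhibition of cell growth. Mean of at least three experiments, each in duplicate.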

[23] = test system: RAW264.7; test: Antiinflammatory activity in mouse RAW264.7 cells assessed as inhibition of LPS-induced nitric oxide production incubated for 18 hrs by nitrate/nitrite assay; format: functional, cell-based; conditions: RAW264.7, 18 h
In short: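 RAW264.7 seeded 65000 cells/well, cultured 24 h, then medium replaced with complete medium containing IFNγ (20 ng/mL)/LPS (5 μg/mL) plus compound at various concentrations for 18 h; nitric oxide measured by Nitrate/Nitrite kit. EC50 as mean of at least three experiments, each in duplicate.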

[24] = test system: Transmissible gastroenteritis virus; test: Antiviral activity against Transmissible gastroenteritis virus infected in ST cells pre-treated 2 hrs before virus infection measured 6 hrs post virus infection by immunofluorescent assay; format: functional, organism-based; conditions: Alphacoronavirus 1, ST
In short: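 ST cells, with or without 2 h compound pretreatment (10 concentrations), infected with TGEV at MOI 10. Immunofluorescence with anti-spike and anti-nucleocapsid antibodies at 6 hpi. EC50 from dose–response curves, mean of at least three experiments, each in duplicate.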

[25] = Growth inhibition of human HONE1 cells; format: functional
In short: (§5)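 Cells seeded per well: NUGC-3 4500, HONE-1 6000, MCF-7 6500, NCI-H460 2500, HepG2 10000, A549 5000; A549 grown in RPMI 1640 with 2 g/L NaHCO₃, 2 mM L-glutamine and 10% FBS. GI₅₀ = concentration giving 50% growth inhibition, mean of at least three experiments each in duplicate. Paclitaxel served as positive control.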

[26] = test system: NUGC-3; test: Growth inhibition of human NUGC3 cells; format: functional; in short: as §5
[27] = test system: NCI-H460; test: Growth inhibition of human NCI-H460 cells; format: functional; in short: as §5
[28] = test system: MCF7; test: Growth inhibition of human MCF7 cells; format: functional; in short: as §5
[29] = test system: A549; test: Growth inhibition of human A549 cells; format: functional; in short: as §5
[30] = test system: HepG2; test: Growth inhibition of human HepG2 cells; format: functional; in short: as §5
[31] = AUC (0 to infinity) in Sprague-Dawley rat at 1.5 mg/kg, po by HPLC-MS method; format: ADME, organism-based; design: time infinity, dose 1.5 mg/kg, route oral; conditions: plasma
In short: (§6)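 Male rats (330−380 g, 9−10 weeks old) fitted with a jugular vein cannula 1 day before dosing and fasted; 1.5 mg/kg given iv or orally in DMA/PEG400 (50/50, v/v), n = 3. Blood (150 μL) drawn at 0, 2, 5 (iv only), 15, 30 min and 1, 2, 4, 6, 8, 12, 24 h. Plasma analysed by HPLC-MS; parameters by noncompartmental analysis.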

[32] = Tmax in Sprague-Dawley rat at 1.5 mg/kg, po by HPLC-MS method; format: ADME, organism-based; design: dose 1.5 mg/kg, route oral; conditions: in vivo; in short: as §6
[33] = Cmax in Sprague-Dawley rat at 1.5 mg/kg, po by HPLC-MS method; format: ADME, organism-based; design: dose 1.5 mg/kg, route oral; conditions: in vivo; in short: as §6
[34] = Apparent elimination half life in Sprague-Dawley rat at 1.5 mg/kg, po by HPLC-MS method; format: ADME, organism-based; design: dose 1.5 mg/kg, route oral; conditions: in vivo, read-out: betat1/2(app) (converted); in short: as §6
[35] = AUC (0 to infinity) in Sprague-Dawley rat at 1.5 mg/kg, iv by HPLC-MS method; format: ADME, organism-based; design: time infinity, dose 1.5 mg/kg, route intravenous; conditions: plasma; in short: as §6
[36] = Volume of distribution at steady state in Sprague-Dawley rat at 1.5 mg/kg, iv by HPLC-MS method; format: ADME, organism-based; design: dose 1.5 mg/kg, route intravenous; conditions: in vivo, read-out: Vdss; in short: as §6
[37] = Clearance in Sprague-Dawley rat at 1.5 mg/kg, iv by HPLC-MS method; format: ADME, organism-based; design: dose 1.5 mg/kg, route intravenous; conditions: in vivo; in short: as §6
[38] = Apparent elimination half life in Sprague-Dawley rat at 1.5 mg/kg, iv by HPLC-MS method; format: ADME, organism-based; design: dose 1.5 mg/kg, route intravenous; conditions: in vivo, read-out: betat1/2(app) (converted); in short: as §6
[39] = Oral bioavailability in Sprague-Dawley rat at 1.5 mg/kg by HPLC-MS method; format: ADME, organism-based; conditions: in vivo; in short: as §6
[40] = test system: Murine hepatitis virus; test: Antiviral activity against Murine hepatitis virus JHM infected in mouse DBT cells assessed as reduction in N-protein expression at 0.2 to 2 uM pre-treated 1 hr before virus infection and measured 24 hrs post infection by immunofluorescent assay; format: functional, organism-based
In short: (§7)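 DBT murine astrocytoma cells in DMEM/10% heat-inactivated FBS, seeded 2.8 × 10⁵ cells/well the day before infection. Medium switched to DMEM/2% FBS, compound added 1 h before MHV-JHM infection at MOI 0.005. Cytopathic effect viewed by phase contrast and N protein by immunofluorescence at 24 hpi.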

[41] = test system: Murine hepatitis virus; test: Antiviral activity against Murine hepatitis virus JHM infected in mouse DBT cells assessed as reduction in virus-induced cytopathic effect at 0.2 to 2 uM pre-treated 1 hr before virus infection and measured 24 hrs post infection by phase contrast microscopy; format: functional, organism-based; in short: as §7
[42] = test system: SF-268; test: Growth inhibition of human SF268 cells; format: functional
In short: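 SF-268 glioblastoma cells seeded 7500 cells/well in 96-well plates; growth inhibition measured with compound. GI50 as mean of at least three experiments, each in duplicate; paclitaxel positive control.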

| SMILES | bioavailability [1] | solubility [10] | solubility [11] | Activity [12] | Activity [13] | Activity [14] | Activity [15] | Activity [16] | Activity [17] | Activity [18] | Activity [19] | Activity [20] | Activity [21] | CC50 [22] | EC50 [23] | EC50 [24] | GI50 [25] | GI50 [26] | GI50 [27] | GI50 [28] | further results |
| --- | --- | --- | --- | --- | --- | --- | --- | --- | --- | --- | --- | --- | --- | --- | --- | --- | --- | --- | --- | --- | --- |
| CCCN1CCc2c(c3cc(OC)c(OC)cc3c3cc(OC)c(OC)cc23)C1 | 62.8% | soluble | 50 mM (≈ 19.8 mg/mL) | Active | Active | Active | Active | Active | Active | Active | Active | Active | Active | > 4000 nM | 1380 nM | 830 nM | 1210 nM | 470 nM | 450 nM | 510 nM | AUC(0-inf) [2]: 515 ng·h/mL; Tmax [3]: 4 h; Cmax [4]: 87 ng/mL; half-life [5]: 2.4 h; AUC(0-inf) [6]: 824 ng·h/mL; Vd [7]: 9 L/kg; clearance [8]: 60.8 mL/min/kg; half-life [9]: 2.7 h; GI50 [29]: 730 nM; GI50 [30]: 770 nM |
| COc1cc2c(cc1OC)[C@@H]1[C@@H](O)[C@@H]3CCC(=O)N3C[C@@H]1c1cc(OC)c(OC)cc1-2 [TYLOPHOVATINE C] |  |  |  |  |  |  |  |  |  |  |  |  |  |  |  |  |  |  |  |  | AUC(0-inf) [31]: 453 ng·h/mL; Tmax [32]: 4.3 h; Cmax [33]: 39 ng/mL; half-life [34]: 7.6 h; AUC(0-inf) [35]: 448 ng·h/mL; Vd [36]: 12.4 L/kg; clearance [37]: 37.6 mL/min/kg; half-life [38]: 4.6 h; bioavailability [39]: 54.3% |
| COc1cc2c3c(c4cc(OC)c(OC)cc4c2cc1OC)CN1CCC[C@@H]1C3 [TYLOPHORINE] | 66% | soluble | 10 mM (≈ 3.93 mg/mL) | Active | Active | Active | Active | Active | Active | Active | Active | Active | Active | 1240 nM | 270 nM | 80 nM | 270 nM | 190 nM | 230 nM | 240 nM | Activity [40]: Active; Activity [41]: Active; GI50 [42]: 270 nM |
